Test results taken from ChEMBL document CHEMBL3853360, “Combined Interactions with I1-, I2-Imidazoline Binding Sites and α2-Adrenoceptors To Manage Opioid Addiction” (ACS Med Chem Lett, 2016).
Calls of active or inactive are those of the source. The calls are words filed in the database; no cut-off is given here.

Experiments:
[1] = target: T1, Adrenergic receptor alpha-2 (Rattus norvegicus, UniProt P22086+P19328+P22909); test: Displacement of [3H]-RX 821002 from alpha2-AR in Sprague-Dawley rat brain membranes after 30 mins by liquid scintillation counting; assay type: cell membranes, Membrane
T1 sequence (P22086 whole entry): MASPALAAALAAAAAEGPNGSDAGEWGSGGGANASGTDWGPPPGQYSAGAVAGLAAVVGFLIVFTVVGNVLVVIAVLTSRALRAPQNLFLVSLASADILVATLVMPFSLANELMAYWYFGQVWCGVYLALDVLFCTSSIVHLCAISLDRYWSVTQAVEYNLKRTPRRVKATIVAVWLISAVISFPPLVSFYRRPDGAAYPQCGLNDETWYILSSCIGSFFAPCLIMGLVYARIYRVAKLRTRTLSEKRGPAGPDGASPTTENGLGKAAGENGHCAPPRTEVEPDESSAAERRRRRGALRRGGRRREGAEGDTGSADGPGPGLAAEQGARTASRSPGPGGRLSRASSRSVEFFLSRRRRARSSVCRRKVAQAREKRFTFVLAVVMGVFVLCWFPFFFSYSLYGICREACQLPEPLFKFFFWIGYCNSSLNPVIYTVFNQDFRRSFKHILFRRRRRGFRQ
T1 sequence (P19328 whole entry): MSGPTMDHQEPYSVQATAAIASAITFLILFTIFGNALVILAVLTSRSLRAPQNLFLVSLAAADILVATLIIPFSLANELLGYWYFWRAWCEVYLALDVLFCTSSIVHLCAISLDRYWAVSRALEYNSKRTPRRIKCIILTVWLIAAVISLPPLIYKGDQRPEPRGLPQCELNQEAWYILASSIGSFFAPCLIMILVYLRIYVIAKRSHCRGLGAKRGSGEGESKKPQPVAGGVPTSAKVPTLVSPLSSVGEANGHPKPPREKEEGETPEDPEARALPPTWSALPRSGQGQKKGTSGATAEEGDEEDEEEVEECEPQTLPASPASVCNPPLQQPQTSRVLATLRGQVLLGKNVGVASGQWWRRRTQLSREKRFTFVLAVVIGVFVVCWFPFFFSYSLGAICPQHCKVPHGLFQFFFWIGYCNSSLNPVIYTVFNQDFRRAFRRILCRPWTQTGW
T1 sequence (P22909 whole entry): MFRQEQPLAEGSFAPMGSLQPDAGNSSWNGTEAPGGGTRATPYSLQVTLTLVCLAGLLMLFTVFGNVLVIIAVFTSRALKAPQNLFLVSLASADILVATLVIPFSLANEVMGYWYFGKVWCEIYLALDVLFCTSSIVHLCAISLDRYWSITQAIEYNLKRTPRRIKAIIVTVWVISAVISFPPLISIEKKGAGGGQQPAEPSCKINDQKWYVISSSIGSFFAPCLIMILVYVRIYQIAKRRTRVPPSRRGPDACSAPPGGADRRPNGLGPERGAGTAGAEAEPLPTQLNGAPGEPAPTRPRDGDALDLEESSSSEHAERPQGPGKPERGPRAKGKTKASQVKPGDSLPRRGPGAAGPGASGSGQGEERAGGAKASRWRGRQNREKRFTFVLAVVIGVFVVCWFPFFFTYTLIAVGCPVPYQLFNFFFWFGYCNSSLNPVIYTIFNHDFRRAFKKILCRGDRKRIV
How it was run: (§1)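 Radioligand competition binding with pKi determined by displacement. I1 sites: [125I]-p-iodoclonidine on rat kidney membranes. I2 sites: [3H]-2-BFI on rat brain membranes. α2-ARs: [3H]-RX821002 on rat brain membranes.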

Nischarin = Nischarin (Rattus norvegicus, UniProt Q4G017); test: Displacement of [125I]-p-iodoclonidine from I1 receptor imidazoline binding site in Sprague-Dawley rat kidney cell membranes after 30 mins by liquid scintillation counting; how it was run: as §1
[2] = Displacement of [3H]-2-BFI from I2 receptor imidazoline binding site in Sprague-Dawley rat brain membranes after 30 mins by liquid scintillation counting; assay type: cell membranes, Membrane; how it was run: as §1
[3] = target: T2, Alpha-2B adrenergic receptor (Homo sapiens, UniProt P18089); test: Agonist activity at human alpha2b-AR expressed in CHO cells assessed as rate of acidification after 240 mins by cytosensor microphysiometric analysis; assay type: cell-based
T2 sequence (P18089 whole entry): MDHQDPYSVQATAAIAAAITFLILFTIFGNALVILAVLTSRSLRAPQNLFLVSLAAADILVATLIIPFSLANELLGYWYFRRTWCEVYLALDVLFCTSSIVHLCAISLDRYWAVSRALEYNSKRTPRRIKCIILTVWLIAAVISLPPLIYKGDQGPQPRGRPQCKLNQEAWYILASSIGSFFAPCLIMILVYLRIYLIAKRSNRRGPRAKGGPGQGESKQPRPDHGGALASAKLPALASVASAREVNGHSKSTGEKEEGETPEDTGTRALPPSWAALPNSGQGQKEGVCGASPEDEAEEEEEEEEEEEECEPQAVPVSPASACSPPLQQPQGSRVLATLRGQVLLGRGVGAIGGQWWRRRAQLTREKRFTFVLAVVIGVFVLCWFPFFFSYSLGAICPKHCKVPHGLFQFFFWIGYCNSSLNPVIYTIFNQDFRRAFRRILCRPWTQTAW
How it was run: (§2)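 Functional assay in CHO cells stably expressing a single human α2-AR subtype (α2A, α2B or α2C), read on a Cytosensor microphysiometer. Outputs are pEC50, intrinsic activity and, for antagonism, pKb. Intrinsic activity is expressed as a fraction of the full agonist (−)-noradrenaline, set at 1. Values are mean ± SEM of 3–5 separate experiments.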

[4] = target: T3, Alpha-2C adrenergic receptor (Homo sapiens, UniProt P18825); test: Agonist activity at human alpha2c-AR expressed in CHO cells assessed as rate of acidification after 240 mins by cytosensor microphysiometric analysis; assay type: cell-based; how it was run: as §2
T3 sequence (P18825 whole entry): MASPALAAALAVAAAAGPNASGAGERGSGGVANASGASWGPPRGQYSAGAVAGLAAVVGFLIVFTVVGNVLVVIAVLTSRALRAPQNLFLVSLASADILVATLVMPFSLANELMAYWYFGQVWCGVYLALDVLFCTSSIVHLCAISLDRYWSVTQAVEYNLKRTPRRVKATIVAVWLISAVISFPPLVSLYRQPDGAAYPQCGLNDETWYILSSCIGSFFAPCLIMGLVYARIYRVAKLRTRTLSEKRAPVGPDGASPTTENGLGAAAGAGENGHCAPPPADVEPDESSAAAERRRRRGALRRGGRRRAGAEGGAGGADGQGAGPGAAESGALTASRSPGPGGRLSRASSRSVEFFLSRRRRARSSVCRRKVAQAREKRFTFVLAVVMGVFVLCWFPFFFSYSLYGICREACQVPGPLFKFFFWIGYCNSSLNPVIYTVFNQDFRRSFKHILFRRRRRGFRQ

[5] = target: T4, Alpha-2B adrenergic receptor (Homo sapiens) (UniProt P18089); test: Agonist activity at human alpha2b-AR expressed in CHO cells assessed as rate of acidification after 240 mins by cytosensor microphysiometric analysis relative to (-)-noradrenaline; assay type: cell-based; how it was run: as §2
T4 sequence (whole entry): T2 sequence (P18089 whole entry)

[6] = target: T5, Alpha-2C adrenergic receptor (Homo sapiens) (UniProt P18825); test: Agonist activity at human alpha2c-AR expressed in CHO cells assessed as rate of acidification after 240 mins by cytosensor microphysiometric analysis relative to (-)-noradrenaline; assay type: cell-based; how it was run: as §2
T5 sequence (whole entry): T3 sequence (P18825 whole entry)

[7] = target: T6, Alpha-2A adrenergic receptor (Homo sapiens) (UniProt P08913); test: Antagonist activity at human alpha2a-AR expressed in CHO cells assessed as inhibition of (-)-noradrenaline-induced acidification rate after 240 mins by cytosensor microphysiometric analysis; assay type: cell-based; how it was run: as §2
T6 sequence (whole entry): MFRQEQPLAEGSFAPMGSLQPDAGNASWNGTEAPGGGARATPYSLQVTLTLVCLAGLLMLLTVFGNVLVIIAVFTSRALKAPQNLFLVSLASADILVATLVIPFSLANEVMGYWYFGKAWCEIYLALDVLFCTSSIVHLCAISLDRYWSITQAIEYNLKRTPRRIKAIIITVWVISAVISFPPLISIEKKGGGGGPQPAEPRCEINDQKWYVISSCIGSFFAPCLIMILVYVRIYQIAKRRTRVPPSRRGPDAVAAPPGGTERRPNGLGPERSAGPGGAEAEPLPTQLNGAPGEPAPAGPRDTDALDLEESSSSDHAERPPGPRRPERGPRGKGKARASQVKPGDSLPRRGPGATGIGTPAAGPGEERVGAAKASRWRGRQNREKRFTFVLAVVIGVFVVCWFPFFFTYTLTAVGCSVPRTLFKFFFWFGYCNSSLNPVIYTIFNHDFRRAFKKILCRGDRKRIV

[8] = Reduction in morphine dependence expression in CD1 mouse assessed as inhibition of naloxone-precipitated jumping at 10 mg/kg, ip administered acutely 15 mins prior to naloxone challenge relative to control; assay type: functional, organism-based
[9] = Reduction in morphine dependence expression in CD1 mouse assessed as inhibition of naloxone-precipitated rearing frequency at 5 mg/kg, ip administered acutely 15 mins prior to naloxone challenge relative to control; assay type: functional, organism-based
[10] = Reduction in morphine dependence expression in CD1 mouse assessed as inhibition of naloxone-precipitated forepaw tremor frequency at 5 mg/kg, ip administered acutely 15 mins prior to naloxone challenge relative to control; assay type: functional, organism-based
[11] = Reduction in morphine dependence expression in CD1 mouse assessed as inhibition of naloxone-precipitated teeth chattering frequency at 5 mg/kg, ip administered acutely 15 mins prior to naloxone challenge relative to control; assay type: functional, organism-based
[12] = Reduction in morphine dependence expression in CD1 mouse assessed as inhibition of naloxone-precipitated rearing frequency at 10 mg/kg, ip administered acutely 15 mins prior to naloxone challenge relative to control; assay type: functional, organism-based
[13] = Reduction in morphine dependence expression in CD1 mouse assessed as inhibition of naloxone-precipitated forepaw tremor frequency at 10 mg/kg, ip administered acutely 15 mins prior to naloxone challenge relative to control; assay type: functional, organism-based
[14] = Reduction in morphine dependence expression in CD1 mouse assessed as inhibition of naloxone-precipitated teeth chattering frequency at 10 mg/kg, ip administered acutely 15 mins prior to naloxone challenge relative to control; assay type: functional, organism-based
Mus musculus [15] = test: Reduction in morphine dependence acquisition in CD1 mouse assessed as inhibition of naloxone-precipitated jumping at 10 mg/kg, ip administered 15 mins prior to each morphine challenge; assay type: functional, organism-based
How it was run: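 Acquisition protocol in mice given repeated morphine. Test drug at 5 or 10 mg/kg i.p. was given 15 min before each morphine injection. Withdrawal was then precipitated with naloxone and jumping frequency counted. Data are mean ± SEM of 6–10 animals, compared with the morphine group.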

Mus musculus [16] = test: Reduction in morphine dependence acquisition in CD1 mouse assessed as inhibition of naloxone-precipitated rearing frequency at 5 mg/kg, ip administered 15 mins prior to each morphine challenge relative to control; assay type: functional
How it was run: (§3)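 Mice received i.p. test compound (5 or 10 mg/kg) 15 min before each of repeated morphine injections, with vehicle and morphine-only controls. Withdrawal was then precipitated with naloxone. Jumping frequency and somatic signs (rearing, forepaw tremor, teeth chattering; summed frequency) were scored and compared with the morphine group. Data are mean ± SEM of 6–10 animals.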

Mus musculus [17] = test: Reduction in morphine dependence acquisition in CD1 mouse assessed as inhibition of naloxone-precipitated forepaw tremor frequency at 5 mg/kg, ip administered 15 mins prior to each morphine challenge relative to control; assay type: functional; how it was run: as §3
Mus musculus [18] = test: Reduction in morphine dependence acquisition in CD1 mouse assessed as inhibition of naloxone-precipitated teeth chattering frequency at 5 mg/kg, ip administered 15 mins prior to each morphine challenge relative to control; assay type: functional; how it was run: as §3
Mus musculus [19] = test: Reduction in morphine dependence acquisition in CD1 mouse assessed as inhibition of naloxone-precipitated rearing frequency at 10 mg/kg, ip administered 15 mins prior to each morphine challenge relative to control; assay type: functional; how it was run: as §3
Mus musculus [20] = test: Reduction in morphine dependence acquisition in CD1 mouse assessed as inhibition of naloxone-precipitated forepaw tremor frequency at 10 mg/kg, ip administered 15 mins prior to each morphine challenge relative to control; assay type: functional; how it was run: as §3
Mus musculus [21] = test: Reduction in morphine dependence acquisition in CD1 mouse assessed as inhibition of naloxone-precipitated teeth chattering frequency at 10 mg/kg, ip administered 15 mins prior to each morphine challenge relative to control; assay type: functional; how it was run: as §3
[22] = Displacement of [3H]idazoxan from I2 receptor imidazoline binding site in rabbit kidney membranes after 45 mins by […]; assay type: cell membranes, Oryctolagus cuniculus, Membrane
[23] = target: T1, Adrenergic receptor alpha-2; test: Displacement of [3H]-clonidine from alpha2-AR in rat brain cortical membranes after 45 mins by liquid scintillation counting; assay type: cell membranes

Nischarin, sequence (Q4G017 whole entry): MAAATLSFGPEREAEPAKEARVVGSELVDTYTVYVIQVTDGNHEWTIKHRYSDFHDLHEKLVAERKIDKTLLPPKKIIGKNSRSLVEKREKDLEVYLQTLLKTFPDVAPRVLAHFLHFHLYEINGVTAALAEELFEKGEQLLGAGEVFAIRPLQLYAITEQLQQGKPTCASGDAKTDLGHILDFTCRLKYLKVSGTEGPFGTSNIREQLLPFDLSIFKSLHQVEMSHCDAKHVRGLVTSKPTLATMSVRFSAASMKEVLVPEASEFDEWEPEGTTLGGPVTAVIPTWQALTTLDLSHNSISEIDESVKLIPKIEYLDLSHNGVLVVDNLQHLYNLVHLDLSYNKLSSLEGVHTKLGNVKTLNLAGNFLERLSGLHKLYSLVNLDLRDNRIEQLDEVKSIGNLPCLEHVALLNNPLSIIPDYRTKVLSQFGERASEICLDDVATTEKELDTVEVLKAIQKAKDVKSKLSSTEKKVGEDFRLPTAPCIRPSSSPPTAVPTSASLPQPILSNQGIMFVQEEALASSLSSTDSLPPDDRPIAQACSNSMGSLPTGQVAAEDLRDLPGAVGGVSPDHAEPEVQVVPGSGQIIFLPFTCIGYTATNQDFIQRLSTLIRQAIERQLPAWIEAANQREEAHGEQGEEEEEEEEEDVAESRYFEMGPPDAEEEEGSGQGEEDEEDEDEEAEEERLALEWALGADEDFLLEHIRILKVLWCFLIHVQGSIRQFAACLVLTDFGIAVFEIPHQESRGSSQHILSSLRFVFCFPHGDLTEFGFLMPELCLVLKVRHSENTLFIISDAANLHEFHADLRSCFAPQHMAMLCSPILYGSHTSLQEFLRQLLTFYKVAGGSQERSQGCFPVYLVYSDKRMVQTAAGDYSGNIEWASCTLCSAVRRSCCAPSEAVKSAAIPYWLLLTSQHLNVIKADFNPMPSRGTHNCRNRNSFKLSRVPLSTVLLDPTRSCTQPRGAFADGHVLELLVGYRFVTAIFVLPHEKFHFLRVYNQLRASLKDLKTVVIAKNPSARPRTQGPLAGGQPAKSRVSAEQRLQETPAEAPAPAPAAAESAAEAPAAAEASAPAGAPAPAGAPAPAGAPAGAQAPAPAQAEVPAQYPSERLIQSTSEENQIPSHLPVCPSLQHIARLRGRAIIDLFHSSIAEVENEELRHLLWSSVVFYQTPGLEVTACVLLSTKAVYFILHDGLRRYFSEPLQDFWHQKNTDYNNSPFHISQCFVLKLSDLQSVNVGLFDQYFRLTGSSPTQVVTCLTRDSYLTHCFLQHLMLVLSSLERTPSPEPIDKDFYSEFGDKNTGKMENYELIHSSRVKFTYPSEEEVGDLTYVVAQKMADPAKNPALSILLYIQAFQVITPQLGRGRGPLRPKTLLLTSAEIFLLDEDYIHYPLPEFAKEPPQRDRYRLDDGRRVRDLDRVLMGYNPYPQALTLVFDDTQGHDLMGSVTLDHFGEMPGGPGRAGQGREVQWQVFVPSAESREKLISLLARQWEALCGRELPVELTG

| Structure (SMILES) | pKi [1] | Ki (Nischarin) | pKi [2] | EC50 [3] | EC50 [4] | Intrinsic activity [5] | Intrinsic activity [6] | pKb [7] | other results |
| --- | --- | --- | --- | --- | --- | --- | --- | --- | --- |
| CCCc1ccccc1NCC1=NCCN1 | 6.75 | 8.32 nM | 7.29 | 4570 nM | 115 nM | 0.55 | 0.75 | 6.71 | – |
| Cc1ccccc1/C=C/C1=NCCN1 | < 6 | 17.8 nM | 9.11 | – | – | – | – | – | inhibition [8]: 90%; inhibition [9]: 50%; inhibition [10]: 50%; inhibition [11]: 50%; inhibition [12]: 50%; inhibition [13]: 50%; inhibition [14]: 50%; inhibition (Mus musculus [15]): Active; inhibition in vivo at 5 mg/kg (Mus musculus [16]): 34%; inhibition in vivo at 5 mg/kg (Mus musculus [17]): 34%; inhibition in vivo at 5 mg/kg (Mus musculus [18]): 34%; inhibition in vivo at 10 mg/kg (Mus musculus [19]): 46%; inhibition in vivo at 10 mg/kg (Mus musculus [20]): 46%; inhibition in vivo at 10 mg/kg (Mus musculus [21]): 46% |
| C(=C\c1ccccc1)/C1=NCCN1 [TRACIZOLINE] | – | – | – | – | – | – | – | – | pKi [22]: 8.72; pKi [23]: < 6 |
| C=CCc1ccccc1NCC1=NCCN1 | 6.79 | 3.98 nM | 7.85 | 2510 nM | 158 nM | 0.5 | 0.8 | 6.77 | – |
| Clc1ccccc1NCC1=NCCN1 | 7.59 | 7.59 nM | 7.9 | 776 nM | 224 nM | 0.45 | 0.85 | 7.12 | – |
| Clc1ccccc1/C=C/C1=NCCN1 | < 6 | 24 nM | 8.79 | – | – | – | – | – | – |
